From ChEMBL document CHEMBL1124400, “Synthesis and evaluation of antileukemic activity of 5-thienyl- or 5-(2-furyl)-2,3-dihydro-6,7-bis(hydroxymethyl)-1H-pyrrolizine bis(alkylcarbamates) and derivatives” (J Med Chem, 1989) come the findings set out here.

For data set [1], the system named is Mus musculus. Nature of the data set: MST of mitomycin 2 mg/kg treated group x 100/MST of untreated control group at a dose of 25 mg/kg in L1210 leukemic mice. The class given is functional. A digest of the protocol:
(§1)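 Reference group of 8 B6D2F1 mice bearing ip-grafted 10⁵ L1210 cells (day 0), given mitomycin 2 mg/kg in distilled water ip on days 1, 5 and 9. Controls were 12 mice given vehicle only. Mortality was followed daily with autopsy. Ref I = mitomycin-group MST × 100/control MST, run alongside each test experiment.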

Data set [2] in a line: Ratio, I x 100/ref I at a dose of 25 mg/kg in L1210 leukemic mice. The data set is classed as functional. A digest of the protocol:
(§2)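 Male B6D2F1 mice, 3 months old, received 10^5 L1210 cells ip on day 0. Dosing was ip on days 1, 5 and 9 in 20% aqueous Tween 80, 0.1–0.2 mL per 20 g, with 8 mice per group. There were 12 vehicle controls and 8 mice given mitomycin 2 mg/kg ip in water. Daily mortality was recorded, with autopsies. Ratio = treated-group MST ×100/reference-group MST; Wilcoxon, p<0.05.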

Data set [3] relates to Mus musculus. Nature of the data set: Median survival time of treated group / untreated group, when 20 mg/kg compound is administered intraperitoneally in L1210 leukemic mice. The class given is functional. Particulars: route intraperitoneal. The essentials: (§3)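 Male 3-month-old B6D2F1 mice, 10⁵ L1210 cells ip on day 0. Compound was given ip on days 1, 5 and 9 in aqueous 20% Tween 80 (0.1–0.2 mL per 20 g), 8 mice per group. Twelve vehicle controls. Daily mortality with autopsy to assign leukemic versus toxic death. I = treated MST × 100/control MST. Wilcoxon test, p < 0.05; active if I > 125 and p < 0.05.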

Data set [4] has as its system Mus musculus. Kind of data set: MST of mitomycin 2 mg/kg treated group x 100/MST of untreated control group at a dose of 20 mg/kg in L1210 leukemic mice. The class given is functional. A digest of the protocol:
as §1

The nature of data set [5]: Ratio, I x 100/ref I at a dose of 20 mg/kg in L1210 leukemic mice. The data set is classed as functional. The essentials:
as §2

A short description of data set [6]: Lethal dose in L1210 leukemic mice, by administering compound intraperitoneally. The data set is classed as toxicity, organism-based. Particulars: mouse, in vivo, ip. A digest of the protocol: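 Male B6D2F1 mice (3 months old) received 10⁵ L1210 leukemia cells ip on day 0. One day later they were given compound ip. Mortality was recorded daily for 9 days and the acute LD50 expressed in mg/kg.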

Data set [7] deals with Mus musculus. Kind of data set: Median survival time of treated group / untreated group, when 25 mg/kg compound is administered intraperitoneally in L1210 leukemic mice. The class given is functional. Particulars: route intraperitoneal. A digest of the protocol:
as §3

The test system of data set [8] is Mus musculus. Kind of data set: Median survival time of treated group / untreated group, when 100 mg/kg compound is administered intraperitoneally in L1210 leukemic mice. Particulars: route intraperitoneal.
In data set [9] the test system is Mus musculus. Nature of the data set: Median survival time of treated group / untreated group, when 75 mg/kg compound is administered intraperitoneally in L1210 leukemic mice. The data set is classed as functional. Particulars: route intraperitoneal. The essentials: as §3
The nature of data set [10]: Ratio, I x 100/ref I at a dose of 100 mg/kg in L1210 leukemic mice. The data set is classed as functional. A digest of the protocol:
as §2

In data set [11] the test system is Mus musculus. Nature of the data set: MST of mitomycin 2 mg/kg treated group x 100/MST of untreated control group at a dose of 16 mg/kg in L1210 leukemic mice. The data set is classed as functional. A digest of the protocol: as §1
Data set [12] can be described thus: Ratio, I x 100/ref I at a dose of 40 mg/kg in L1210 leukemic mice. The class given is functional. The essentials: as §2
For data set [13], the system named is Mus musculus. Nature of the data set: MST of mitomycin 2 mg/kg treated group x 100/MST of untreated control group at a dose of 75 mg/kg in L1210 leukemic mice. The class given is functional. A digest of the protocol: as §1
Data set [14] has as its system Mus musculus. Kind of data set: MST of mitomycin 2 mg/kg treated group x 100/MST of untreated control group at a dose of 40 mg/kg in L1210 leukemic mice. The data set is classed as functional. The essentials:
as §1

Data set [15] deals with Mus musculus. Nature of the data set: MST of mitomycin 2 mg/kg treated group x 100/MST of untreated control group at a dose of 100 mg/kg in L1210 leukemic mice. The class given is functional. The essentials:
as §1

Data set [16] is described as follows: Ratio of acute lethal dose to the efficient dose at 100 mg/kg dose. The class given is functional. A digest of the protocol: (§4)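 Ratio of acute LD50 to efficient dose. LD50 came from single ip dosing one day after ip grafting of 10⁵ L1210 cells in B6D2F1 mice, with 9-day mortality. The efficient dose came from ip treatment on days 1, 5 and 9 in the median-survival test.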

Data set [17] in a line: Ratio of acute lethal dose to the efficient dose at 85 mg/kg dose. The class given is functional. The essentials: as §4
Data set [18] can be described thus: Ratio, I x 100/ref I at a dose of 75 mg/kg in L1210 leukemic mice.
Data set [19] has as its system Mus musculus. Kind of data set: Median survival time of treated group / untreated group, when 40 mg/kg compound is administered intraperitoneally in L1210 leukemic mice. The data set is classed as functional. To be noted: route intraperitoneal. A digest of the protocol:
as §3

Data set [20] can be described thus: Ratio, I x 100/ref I at a dose of 16 mg/kg in L1210 leukemic mice. The data set is classed as functional. The essentials: as §2
Data set [21] concerns Mus musculus. Nature of the data set: Median survival time of treated group / untreated group, when 16 mg/kg compound is administered intraperitoneally in L1210 leukemic mice. Particulars: route intraperitoneal. The data set is classed as functional. A digest of the protocol: as §3
A short description of data set [22]: Ratio of acute lethal dose to the efficient dose 65 mg/kg. The class given is functional. The essentials: as §4
Data set [23] relates to Mus musculus. Nature of the data set: Median survival time of treated group / untreated group, when 65 mg/kg compound is administered intraperitoneally in L1210 leukemic mic. The class given is functional. To be noted: route intraperitoneal. A digest of the protocol: as §3
Data set [24] in a line: Ratio of acute lethal dose to the efficient dose 40 mg/kg. The class given is functional. A digest of the protocol: as §4
The test system of data set [25] is Mus musculus. Kind of data set: MST of mitomycin 2 mg/kg treated group x 100/MST of untreated control group at a dose of 65 mg/kg in L1210 leukemic mice. The class given is functional. The essentials: as §1
Data set [26] can be described thus: Ratio, I x 100/ref I at a dose of 65 mg/kg in L1210 leukemic mice. The data set is classed as functional. A digest of the protocol: as §2
The nature of data set [27]: Ratio of acute lethal dose to the efficient dose 30 mg/kg. The class given is functional. The essentials: as §4
The nature of data set [28]: Ratio of acute lethal dose to the efficient dose 35 mg/kg. The data set is classed as functional. The essentials: as §4
A short description of data set [29]: Ratio, I x 100/ref I at a dose of 35 mg/kg in L1210 leukemic mice. The data set is classed as functional. The essentials: as §2
Data set [30] relates to Mus musculus. Nature of the data set: Median survival time of treated group / untreated group, when 35 mg/kg compound is administered intraperitoneally in L1210 leukemic mice. The class given is functional. Particulars: route intraperitoneal. The essentials: as §3
In data set [31] the test system is Mus musculus. Kind of data set: MST of mitomycin 2 mg/kg treated group x 100/MST of untreated control group at a dose of 35 mg/kg in L1210 leukemic mice. The data set is classed as functional. The essentials:
as §1

Data set [32] has as its system Mus musculus. Nature of the data set: MST of mitomycin 2 mg/kg treated group x 100/MST of untreated control group at a dose of 8 mg/kg in L1210 leukemic mice. The class given is functional. The essentials: as §1
Data set [33] is described as follows: Ratio of acute lethal dose to the efficient dose at 20 mg/kg. The data set is classed as functional. A digest of the protocol:
as §4

Data set [34] concerns Mus musculus. Nature of the data set: Median survival time of treated group / untreated group, when 8 mg/kg compound is administered intraperitoneally in L1210 leukemic mice. To be noted: route intraperitoneal. The data set is classed as functional. A digest of the protocol:
as §3

Data set [35] can be described thus: Ratio, I x 100/ref I at a dose of 8 mg/kg in L1210 leukemic mice. The class given is functional. A digest of the protocol: as §2

Where “and” joins values, the source holds several entries; their conditions need not be identical. Identical values can stand only once.

The LD50 is the dose expected to kill half of the subjects tested. Read a low LD50 as greater toxicity. Regarding `CC(C)NC(=O)OCc1c(COC(=O)NC(C)C)c(-c2ccsc2)n2c1CCC2`, the figures for the “Ref I oncostatic index” value in the data set on Mus musculus [1] and with Mus musculus [4] were 162 and 139, respectively. The Ratio in [2] and in [5] was 72 throughout. The Oncostatic index with Mus musculus [3] worked out at 100; in the data set on Mus musculus [7] it was 117. The molecule also gave an LD50 in data set [6] of 65 mg/kg.
Regarding `CNC(=O)OCc1c(COC(=O)NC)c(-c2ccsc2)n2c1CCC2`, the Oncostatic index amounted to 120 in the data set with Mus musculus [8], 120 in the data set on Mus musculus [9], 100 in the data set with Mus musculus [19] and 100 in the data set on Mus musculus [21]. For the same molecule, the Ratio amounted to 86 in data set [10]; 80 in [12]; 1.2 in data set [16]; 1.4 in data set [17]; 86 in data set [18]; 80 in data set [20]. Besides, the “Ref I oncostatic index” value is 125 in the data set on Mus musculus [11]; 140 and 126 in the data set with Mus musculus [13]; 125 in the data set with Mus musculus [14]; 140 in the data set on Mus musculus [15]. In data set [6], this molecule yielded an LD50 greater than 150 mg/kg.
Take `CNC(=O)OCc1c(COC(=O)NC)c(-c2cccs2)n2c1CCC2`: the Ratio turned out to be 1.8 in data set [22]; 3 in data set [24]; 100 in [12]; 100 in data set [26]; 1.7 in data set [27]; 3.4 in data set [28]. In data set [29], the Ratio was 100. Besides, the Oncostatic index came to 125 with Mus musculus [23], 138 in the data set on Mus musculus [19] and 167 in the data set with Mus musculus [30]. Moreover, the “Ref I oncostatic index” value with Mus musculus [14] was 138; in the data set on Mus musculus [25] it was 125; in the data set on Mus musculus [31], 167. The LD50 in data set [6] turned out to be 120 mg/kg.
Regarding `CNC(=O)OCc1c(COC(=O)NC)c(-c2cccs2)n2c1CSC2`, the “Ref I oncostatic index” value with Mus musculus [32] amounted to 117; with Mus musculus [4], 121. The Ratio in data set [33] was found to be 2.5; in data set [5] it was 103; in [35], 86. Moreover, the values for the Oncostatic index in the data set on Mus musculus [34] and in the data set on Mus musculus [3] were 100 and 125, respectively. Further, the LD50 in data set [6] turned out to be 50 mg/kg.
